Laboratory results as given in ChEMBL document CHEMBL1135533, “Synthesis and in vitro studies of novel pyrimidinyl peptidomimetics as potential antimalarial therapeutic agents” (J Med Chem, 2002).
Converted amounts (≈) assume the structure as drawn.

Experiments:
Colon cell line = assay: In vitro inhibition of cell growth in human colon cell line.; type: functional, cell-based
Outline: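 SW620 colon cells grown and tested in RPMI-1640 with 10% FBS. Serially diluted compound was placed in wells, cells were seeded straight onto it, and solvent blanks were included. After 72 h, cells were fixed with cold TCA (10% final) for 1 h at 4 °C, stained 30 min with 0.4% SRB in 1% acetic acid, and bound dye was solubilized in 10 mM Tris base, pH 10.5.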

Neuronal cell line = assay: In vitro inhibition of cell growth in human neuronal cell line.; type: functional, cell-based
Plasmodium falciparum [1] = assay: Inhibitory activity against chloroquine-sensitive Plasmodium falciparum D6 (CDC/Sierra Leone I); type: functional, organism-based
Outline: (§1)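 Drug stocks in DMSO, diluted 400-fold into RPMI 1640 with 25 mM Hepes, 32 mM NaHCO3 and 10% Albumax I, then 2-fold serial dilutions (over 11 concentrations). Parasites exposed 48 h at 37 °C under 5% O2/5% CO2/90% N2, then [3H]hypoxanthine added for a further 18 h. Uptake counted by scintillation; IC50 from nonlinear regression logistic dose-response fit.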

Plasmodium falciparum [2] = assay: Inhibitory activity against chloroquine-resistant Plasmodium falciparum W-2 Indochina III; type: functional, organism-based; outline: as §1

Compound	IC50 (Colon cell line) [µg/mL]	IC50 (Neuronal cell line) [µg/mL]	IC50 (Plasmodium falciparum [1]) [µg/mL]	IC50 (Plasmodium falciparum [2]) [µg/mL]
COC(=O)/C(=C/Cn1c(-c2ccccc2)ncc(NC(=O)OCc2ccccc2)c1=O)COC(=O)c1ccc([N+](=O)[O-])cc1	7.6 (≈ 12.7 µM)	1.75 (≈ 2.92 µM)	0.024 (≈ 0.0401 µM)	0.024 (≈ 0.0401 µM)
COC(=O)/C(=C/Cn1c(-c2ccccc2)ncc(NC(=O)N2CCN(C(C)=O)CC2)c1=O)COC(C)=O	> 50	13.8 (≈ 27 µM)	0.017 (≈ 0.0332 µM)	0.018 (≈ 0.0352 µM)
COC(=O)/C(=C/Cn1c(-c2ccccc2)ncc(NC(=O)OCc2ccccc2)c1=O)COC(C)=O	> 50	0.92 (≈ 1.87 µM)	0.017 (≈ 0.0346 µM)	0.017 (≈ 0.0346 µM)
COC(=O)/C(=C/[C@H](C)NC(=O)Cn1c(-c2ccccc2)ncc(NC(=O)OCc2ccccc2)c1=O)COC(C)=O	1.6 (≈ 2.84 µM)	1.1 (≈ 1.96 µM)	0.009 (≈ 0.016 µM)	0.01 (≈ 0.0178 µM)
COC(=O)/C(=C/Cn1c(-c2ccccc2)ncc(NC(=O)OCc2ccccc2)c1=O)COC(=O)c1ccccc1	13.5 (≈ 24.4 µM)	2.6 (≈ 4.7 µM)	0.027 (≈ 0.0488 µM)	0.028 (≈ 0.0506 µM)
COC(=O)/C(=C/Cn1c(-c2ccccc2)ncc(NC(=O)OCc2ccccc2)c1=O)CO	> 50	0.95 (≈ 2.11 µM)	0.016 (≈ 0.0356 µM)	0.017 (≈ 0.0378 µM)
